Reference: ChEMBL document CHEMBL1938284, “Synthesis and biological activity of novel organoselenium derivatives targeting multiple kinases and capable of inhibiting cancer progression to metastases” (Eur J Med Chem, 2012)

Test: Antiproliferative activity against human MDA231 cells after 72 hrs by MTT assay
Type: functional, cell-based
Details: MDA-MB-231, 72 h
Outline: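 MTT read-out on MDA-231 cells. 1×10^3 exponentially growing cells seeded and incubated 24, 48 and 72 h. Medium replaced with 1 mg/mL MTT for 3–4 h at 37 °C.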

| SMILES | IC50 [µM] |
| --- | --- |
| CC(=O)OC[C@H]1O[C@@H](n2[se]c3ccccc3c2=O)[C@H](OC(C)=O)[C@@H](OC(C)=O)[C@H]1OC(C)=O | 21 |
| CC(=O)OC[C@H]1O[C@@H](n2[se]c3ccccc3c2=O)[C@H](OC(C)=O)[C@@H](OC(C)=O)[C@@H]1O[C@@H]1O[C@H](COC(C)=O)[C@@H](OC(C)=O)[C@H](OC(C)=O)[C@H]1OC(C)=O | 20 |
| O=c1c2ccccc2[se]n1[C@@H]1O[C@H](CO)[C@@H](O[C@@H]2O[C@H](CO)[C@@H](O)[C@H](O)[C@H]2O)[C@H](O)[C@H]1O | > 100 |
| O=c1c2ccccc2[se]n1CCO[C@@H]1O[C@H](CO)[C@@H](O)[C@H](O)[C@H]1O | > 100 |
| CC(=O)OC[C@H]1O[C@@H](OCCn2[se]c3ccccc3c2=O)[C@H](OC(C)=O)[C@@H](OC(C)=O)[C@@H]1OC(C)=O | 35 |
| O=c1c2ccccc2[se]n1[C@@H]1O[C@H](CO)[C@@H](O[C@@H]2O[C@H](CO)[C@H](O)[C@H](O)[C@H]2O)[C@H](O)[C@H]1O | > 100 |
| O=c1c2ccccc2[se]n1[C@@H]1O[C@H](CO)[C@H](O)[C@H](O)[C@H]1O | > 100 |
